# Experimental data reported in ChEMBL document CHEMBL4229376, “Optimization of the pharmacokinetic properties of potent anti-trypanosomal triazine derivatives” (Eur J Med Chem, 2018).
# The source made the active and inactive calls. No cut-off for these calls is given here.
# Legend:
# [1] = Drug uptake in Swiss mouse blood at 50 mg/kg, po administered as single dose after 4 hrs by UPLC/MS/ESI analysis; type: ADME, organism-based; conditions: whole blood, read-out: Drug uptake
# How it was run: (§1)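 Mice were given the compound orally as a single dose of either 25 or 50 mg/kg, one group per dose. Plasma concentrations were followed over time up to 24 h, and the pharmacokinetic parameters were derived from the concentration-time profile.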
# Mus musculus = assay: Apparent volume of distribution in Swiss mouse infected with Trypanosoma brucei brucei Squib 427 at 50 mg/kg, po bid for 5 days after 24 hrs by UPLC/MS/ESI analysis; type: ADME, organism-based; conditions: in vivo
# [2] = Ratio of Cmax in Swiss mouse at 50 mg/kg, po administered as single dose after 24 hrs by LC-MS analysis to IC50 for antitrypanosomal activity against suramin-sensitive Trypanosoma brucei brucei Squib 427 after 72 hrs by resazurin dye-based fluorimetric analysis; type: ADME, organism-based; conditions: in vivo
# [3] = Drug uptake in Swiss mouse blood at 50 mg/kg, po administered as single dose after 0.25 hrs by UPLC/MS/ESI analysis; type: ADME, organism-based; conditions: whole blood, read-out: Drug uptake; how it was run: as §1
# [4] = Drug uptake in Swiss mouse blood at 25 mg/kg, po administered as single dose after 24 hrs by UPLC/MS/ESI analysis; type: ADME, organism-based; conditions: whole blood, read-out: Drug uptake; how it was run: as §1
# [5] = Cmax in Swiss mouse infected with Trypanosoma brucei brucei Squib 427 at 25 mg/kg, po administered as single dose after 24 hrs by UPLC/MS/ESI analysis; type: ADME, organism-based; set-up: dose 25 mg/kg, route oral; conditions: in vivo
# [6] = Drug level in Swiss mouse blood infected with Trypanosoma brucei brucei Squib 427 at 50 mg/kg, po bid for 5 days measured after 4 hrs after last dose by UPLC/MS/ESI analysis; type: ADME, organism-based; conditions: whole blood, read-out: Drug uptake
# [7] = Drug metabolism in human liver microsomes assessed as CYP450 mediated compound […] by measuring parent compound remaining at 5 uM after 60 mins in presence of NADPH by UPLC/MS/ESI analysis; type: ADME; conditions: read-out: Stability
# [8] = AUC (0 to >4 hrs) in Swiss mouse infected with Trypanosoma brucei brucei Squib 427 at 25 mg/kg, po administered as single dose by UPLC/MS/ESI analysis; type: ADME, organism-based; conditions: in vivo
# [9] = system: Trypanosoma brucei brucei; assay: Antitrypanosomal activity against Trypanosoma brucei brucei Squib 427 infected in Swiss mouse assessed as mouse survival at 50 mg/kg, po bid for 5 days and measured on day 14 post infection; type: functional, organism-based
# How it was run: (§2)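 Acute T. b. brucei mouse infection model. Dosing was PO or IP at 10–50 mg/kg, once (SID) or twice (BID) daily for 5 days after infection, with 3 mice per group. […] Read-outs were mean survival time and survivors on day 14 post infection.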
# [10] = Drug uptake in Swiss mouse blood at 25 mg/kg, po administered as single dose after 2 hrs by UPLC/MS/ESI analysis; type: ADME, organism-based; conditions: whole blood, read-out: Drug uptake; how it was run: as §1
# [11] = Protein binding in mouse plasma assessed as drug recovery at 2 uM after 6 hrs by equilibrium dialysis and LC-MS analysis; type: ADME, cell-free; conditions: read-out: Drug recovery
# Trypanosoma cruzi = assay: Antitrypanosomal activity against nifurtimox-sensitive Trypanosoma cruzi Tulahuen CL2 infected in human MRC5 SV2 cells assessed as reduction in parasite burden after 168 hrs by CPRG and Nonidet based spectrophotometric analysis; type: functional, organism-based; conditions: Tulahuen CL2, MRC-5 SV2, 168 h
# [12] = Drug level in Swiss mouse blood infected with Trypanosoma brucei brucei Squib 427 at 50 mg/kg, po bid for 5 days measured after 2 hrs after last dose by UPLC/MS/ESI analysis; type: ADME, organism-based; conditions: whole blood, read-out: Drug uptake
# [13] = Drug metabolism in mouse liver microsomes assessed as CYP450 mediated compound […] by measuring parent compound remaining at 5 uM after 60 mins in presence of NADPH by UPLC/MS/ESI analysis; type: ADME; conditions: read-out: Stability
# [14] = Drug level in Swiss mouse blood infected with Trypanosoma brucei brucei Squib 427 at 25 mg/kg, po bid for 5 days measured after 4 hrs after last dose by UPLC/MS/ESI analysis; type: ADME, organism-based; conditions: whole blood, read-out: Drug uptake
# [15] = Drug metabolism in mouse liver microsomes assessed as UGT mediated compound […] by measuring parent compound remaining at 5 uM after 60 mins in presence of UDPGA by UPLC/MS/ESI analysis; type: ADME; conditions: 1 h
# How it was run: (§3)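 Metabolic stability was run with mouse liver microsomal fraction (S9) and read as percent parent compound remaining over incubation time. Diclofenac served as the reference compound.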
# [16] = system: Trypanosoma brucei brucei; assay: Antitrypanosomal activity against Trypanosoma brucei brucei Squib 427 infected in Swiss mouse at 50 mg/kg, po administered as single dose after 24 hrs; type: functional, organism-based; conditions: Squib 427, 24 h
# [17] = Drug level in Swiss mouse blood infected with Trypanosoma brucei brucei Squib 427 at 25 mg/kg, po bid for 5 days measured after 0.5 hrs after last dose by UPLC/MS/ESI analysis; type: ADME, organism-based; conditions: whole blood, read-out: Drug uptake
# Peritoneal macrophage = assay: Cytotoxicity against mouse primary peritoneal macrophages after 72 hrs by resazurin dye-based fluorimetric analysis; type: cell-based
# [18] = Drug metabolism in mouse liver microsomes assessed as CYP450 mediated compound […] by measuring parent compound remaining at 5 uM after 30 mins in presence of NADPH by UPLC/MS/ESI analysis; type: ADME; conditions: read-out: Stability
# [19] = Drug uptake in Swiss mouse blood at 50 mg/kg, po administered as single dose after 2 hrs by UPLC/MS/ESI analysis; type: ADME, organism-based; conditions: whole blood, read-out: Drug uptake; how it was run: as §1
# [20] = Drug uptake in Swiss mouse blood at 50 mg/kg, po administered as single dose after 0.5 hrs by UPLC/MS/ESI analysis; type: ADME, organism-based; conditions: whole blood, read-out: Drug uptake; how it was run: as §1
# [21] = system: Trypanosoma brucei brucei; assay: Antitrypanosomal activity against Trypanosoma brucei brucei Squib 427 infected in Swiss mouse assessed as mouse survival at 50 mg/kg, po administered as single dose for 5 days and measured on day 14 post infection; type: functional, organism-based; how it was run: as §2
# [22] = AUC (0 to >4 hrs) in Swiss mouse at 25 mg/kg, po administered as single dose by UPLC/MS/ESI analysis; type: ADME, organism-based; conditions: in vivo
# How it was run: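 Mice in groups received one oral dose of 25 or 50 mg/kg. Plasma concentrations were followed over time up to 24 h, and PK parameters including T1/2 were derived from the concentration–time profile.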
# [23] = Protein binding in mouse plasma assessed as drug recovery at 10 uM after 6 hrs by equilibrium dialysis and LC-MS analysis; type: ADME, cell-free; conditions: read-out: Drug recovery
# [24] = Drug level in Swiss mouse blood infected with Trypanosoma brucei brucei Squib 427 at 50 mg/kg, po bid for 5 days measured after 0.5 hrs after last dose by UPLC/MS/ESI analysis; type: ADME, organism-based; conditions: whole blood, read-out: Drug uptake
# [25] = system: Trypanosoma brucei brucei; assay: Antitrypanosomal activity against suramin-sensitive Trypanosoma brucei brucei Squib 427 after 72 hrs by resazurin dye-based fluorimetric analysis; type: functional, organism-based; conditions: Squib 427, 72 h
# [26] = system: Trypanosoma brucei brucei; assay: Antitrypanosomal activity against Trypanosoma brucei brucei Squib 427 infected in Swiss mouse assessed as mean survival days at 10 mg/kg, ip administered as single dose for 5 days; type: functional
# How it was run: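 Acute mouse infection model with T. b. brucei. Dosing ran for 5 days after infection, orally or intraperitoneally, once or twice daily. Groups were 3 mice each, with vehicle-treated infected controls. The read-out was mean survival time in days, plus the number of survivors on day 14 post-infection.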
# [27] = Drug metabolism in mouse liver microsomes assessed as UGT mediated compound […] by measuring parent compound remaining at 5 uM after 30 mins in presence of UDPGA by UPLC/MS/ESI analysis; type: ADME; conditions: 0.5 h; how it was run: as §3
# [28] = Drug metabolism in human plasma assessed as parent compound remaining after 1440 mins by UPLC/MS/ESI analysis; type: ADME, cell-free; conditions: read-out: Stability
# How it was run: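 Compound incubated in human plasma for 24 h at 37 °C, and the fraction of parent compound remaining was determined.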
smiles,measurement,setting,value
Nc1nc(Nc2ccc(F)cc2)nc(Oc2ccc(F)cc2)n1,concentration at 4 h,[1],2030 ng/mL
same,Vz,Mus musculus,10.9 L
same,Ratio,[2],10
same,concentration at 0.25 h,[3],1320 ng/mL
same,concentration at 24 h,[4],50 ng/mL
same,Cmax,[5],2690 ng/mL
same,concentration at 4 h,[6],800 ng/mL
same,"remaining at 1 h, 5 µM",[7],65%
same,AUC at 4 h,[8],4710 ng·h/mL
same,Activity,[9],inactive
same,concentration at 2 h,[10],1320 ng/mL
same,"recovery at 6 h, 2 µM",[11],90.2%
same,IC50,Trypanosoma cruzi,> 64000 nM
same,concentration at 2 h,[12],2840 ng/mL
same,"remaining at 1 h, 5 µM",[13],74%
same,concentration at 4 h,[14],204 ng/mL
same,Stability,[15],101%
same,IC50,[16],630 nM
same,concentration at 0.5 h,[17],2090 ng/mL
same,IC50,Peritoneal macrophage,> 64000 nM
same,"remaining at 0.5 h, 5 µM",[18],80%
same,concentration at 2 h,[19],1630 ng/mL
same,concentration at 0.5 h,[20],1780 ng/mL
same,Activity,[21],inactive
same,AUC at 4 h,[22],13800 ng·h/mL
same,"recovery at 6 h, 10 µM",[23],75.4%
same,concentration at 0.5 h,[24],2870 ng/mL
same,IC50,[25],600 nM
same,MST,[26],7 days
same,Stability,[27],103%
same,remaining at 24 h,[28],87%
